From ChEMBL document CHEMBL4033785, “Increased Potency and Selectivity for Group III Metabotropic Glutamate Receptor Agonists Binding at Dual sites” (J Med Chem, 2018)

Key:
[1] = molecular target: T1, Metabotropic glutamate receptor 8 (Homo sapiens, UniProt O00222); test: Agonist activity at mGlu8 (unknown origin) expressed in HEK293 cells coexpressing chimeric Gq/i protein assessed as [3H]inositol phosphate accumulation after 30 mins by scintillation and luminescence counting method; assay type: functional, cell-based
T1 sequence (O00222 whole entry): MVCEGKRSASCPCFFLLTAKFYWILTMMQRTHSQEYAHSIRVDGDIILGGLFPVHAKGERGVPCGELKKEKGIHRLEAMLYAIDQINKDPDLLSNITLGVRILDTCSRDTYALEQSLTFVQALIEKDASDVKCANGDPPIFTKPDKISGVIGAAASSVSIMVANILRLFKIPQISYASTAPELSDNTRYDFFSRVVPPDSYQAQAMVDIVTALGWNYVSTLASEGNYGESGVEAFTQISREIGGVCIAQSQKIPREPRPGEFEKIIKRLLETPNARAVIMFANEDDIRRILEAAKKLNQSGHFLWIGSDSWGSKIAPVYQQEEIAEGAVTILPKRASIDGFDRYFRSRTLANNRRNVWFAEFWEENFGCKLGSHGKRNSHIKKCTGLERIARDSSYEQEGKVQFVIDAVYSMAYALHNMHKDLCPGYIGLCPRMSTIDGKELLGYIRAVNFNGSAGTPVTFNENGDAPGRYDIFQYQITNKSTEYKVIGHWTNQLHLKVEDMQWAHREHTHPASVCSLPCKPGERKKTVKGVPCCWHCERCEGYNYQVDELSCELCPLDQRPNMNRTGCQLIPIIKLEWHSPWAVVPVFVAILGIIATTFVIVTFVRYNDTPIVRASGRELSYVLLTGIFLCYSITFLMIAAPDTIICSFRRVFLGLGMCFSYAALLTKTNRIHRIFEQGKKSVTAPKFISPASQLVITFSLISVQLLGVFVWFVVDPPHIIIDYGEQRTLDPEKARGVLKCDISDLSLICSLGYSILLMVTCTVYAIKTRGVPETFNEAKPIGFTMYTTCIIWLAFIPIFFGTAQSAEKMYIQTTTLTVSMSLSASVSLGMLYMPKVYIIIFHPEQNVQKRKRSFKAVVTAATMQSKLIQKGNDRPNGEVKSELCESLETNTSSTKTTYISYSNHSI
How it was run: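 Receptor transiently co-expressed in HEK293 cells (electroporation) with chimeric G-protein and glutamate transporter EAAT3. Cells labelled overnight with 3H-myoinositol, stimulated with agonist 30 min, lysed 1 h in cold 0.1 M formic acid. 3H-IP isolated on Dowex ion exchange and counted. IP expressed relative to IP plus membrane radioactivity. Points in triplicate; EC50 from Hill-equation fit.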

Homo sapiens [2] = organism: Homo sapiens; test: Selectivity ratio of EC50 for mGlu8 (unknown origin) expressed in HEK293 cells coexpressing chimeric Gq/i protein assessed as [3H]inositol phosphate accumulation to EC50 for mGlu4 (unknown origin) expressed in HEK293 cells coexpressing chimeric Gq/i protein assessed as [3H]inositol phosphate accumulation; assay type: cell-based
How it was run: (§1)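 Ratio of mGlu8 EC50 to mGlu4 EC50, both from the same functional assay. Both receptors were co-expressed in HEK293 cells with chimeric G-protein and EAAT3 and read by 3H-IP accumulation or by Fluo-4 Ca2+ release.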

Homo sapiens [3] = organism: Homo sapiens; test: Selectivity ratio of EC50 for mGlu8 (unknown origin) expressed in HEK293 cells coexpressing chimeric Gq/i protein assessed as increase in intracellular calcium accumulation to EC50 for mGlu4 (unknown origin) expressed in HEK293 cells coexpressing chimeric Gq/i protein assessed as increase in intracellular calcium accumulation; assay type: cell-based; how it was run: as §1
[4] = molecular target: T1, Metabotropic glutamate receptor 8; test: Agonist activity at mGlu8 (unknown origin) expressed in HEK293 cells coexpressing chimeric Gq/i protein assessed as increase in intracellular calcium accumulation by Fluo-4 AM dye based fluorescence assay; assay type: functional, cell-based
[5] = molecular target: Metabotropic glutamate receptor 4 (Homo sapiens, UniProt Q14833); test: Agonist activity at mGlu4 (unknown origin) expressed in HEK293 cells coexpressing chimeric Gq/i protein assessed as increase in intracellular calcium accumulation by Fluo-4 AM dye based fluorescence assay; assay type: functional, cell-based
Chain of Metabotropic glutamate receptor 4 (Q14833 whole entry): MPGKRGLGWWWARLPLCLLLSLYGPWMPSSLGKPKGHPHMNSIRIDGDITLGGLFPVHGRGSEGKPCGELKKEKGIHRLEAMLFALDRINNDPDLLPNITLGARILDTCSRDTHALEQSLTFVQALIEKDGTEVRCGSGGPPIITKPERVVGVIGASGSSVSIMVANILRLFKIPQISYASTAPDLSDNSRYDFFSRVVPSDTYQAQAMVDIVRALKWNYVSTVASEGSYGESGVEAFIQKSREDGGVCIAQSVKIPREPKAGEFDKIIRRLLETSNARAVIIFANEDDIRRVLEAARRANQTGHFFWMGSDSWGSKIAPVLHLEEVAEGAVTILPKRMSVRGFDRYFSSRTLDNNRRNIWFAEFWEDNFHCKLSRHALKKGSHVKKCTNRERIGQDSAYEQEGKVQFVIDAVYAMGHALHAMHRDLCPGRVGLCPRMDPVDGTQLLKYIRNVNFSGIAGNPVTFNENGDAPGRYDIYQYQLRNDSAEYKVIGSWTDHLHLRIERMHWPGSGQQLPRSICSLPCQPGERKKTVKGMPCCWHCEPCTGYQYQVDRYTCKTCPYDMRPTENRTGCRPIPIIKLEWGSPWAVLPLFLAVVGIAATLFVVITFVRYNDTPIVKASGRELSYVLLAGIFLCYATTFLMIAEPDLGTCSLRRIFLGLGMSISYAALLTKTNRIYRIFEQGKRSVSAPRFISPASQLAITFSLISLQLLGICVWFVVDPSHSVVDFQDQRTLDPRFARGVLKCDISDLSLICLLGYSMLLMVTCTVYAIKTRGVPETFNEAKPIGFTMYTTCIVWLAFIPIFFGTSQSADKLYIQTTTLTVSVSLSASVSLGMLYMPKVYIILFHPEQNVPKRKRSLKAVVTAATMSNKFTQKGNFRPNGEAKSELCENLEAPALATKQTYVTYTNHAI

[6] = molecular target: Metabotropic glutamate receptor 7 (Homo sapiens, UniProt Q14831); test: Agonist activity at mGlu7 (unknown origin) expressed in HEK293 cells coexpressing chimeric Gq/i protein assessed as increase in intracellular calcium accumulation by Fluo-4 AM dye based fluorescence assay; assay type: functional, cell-based
Chain of Metabotropic glutamate receptor 7 (Q14831 whole entry): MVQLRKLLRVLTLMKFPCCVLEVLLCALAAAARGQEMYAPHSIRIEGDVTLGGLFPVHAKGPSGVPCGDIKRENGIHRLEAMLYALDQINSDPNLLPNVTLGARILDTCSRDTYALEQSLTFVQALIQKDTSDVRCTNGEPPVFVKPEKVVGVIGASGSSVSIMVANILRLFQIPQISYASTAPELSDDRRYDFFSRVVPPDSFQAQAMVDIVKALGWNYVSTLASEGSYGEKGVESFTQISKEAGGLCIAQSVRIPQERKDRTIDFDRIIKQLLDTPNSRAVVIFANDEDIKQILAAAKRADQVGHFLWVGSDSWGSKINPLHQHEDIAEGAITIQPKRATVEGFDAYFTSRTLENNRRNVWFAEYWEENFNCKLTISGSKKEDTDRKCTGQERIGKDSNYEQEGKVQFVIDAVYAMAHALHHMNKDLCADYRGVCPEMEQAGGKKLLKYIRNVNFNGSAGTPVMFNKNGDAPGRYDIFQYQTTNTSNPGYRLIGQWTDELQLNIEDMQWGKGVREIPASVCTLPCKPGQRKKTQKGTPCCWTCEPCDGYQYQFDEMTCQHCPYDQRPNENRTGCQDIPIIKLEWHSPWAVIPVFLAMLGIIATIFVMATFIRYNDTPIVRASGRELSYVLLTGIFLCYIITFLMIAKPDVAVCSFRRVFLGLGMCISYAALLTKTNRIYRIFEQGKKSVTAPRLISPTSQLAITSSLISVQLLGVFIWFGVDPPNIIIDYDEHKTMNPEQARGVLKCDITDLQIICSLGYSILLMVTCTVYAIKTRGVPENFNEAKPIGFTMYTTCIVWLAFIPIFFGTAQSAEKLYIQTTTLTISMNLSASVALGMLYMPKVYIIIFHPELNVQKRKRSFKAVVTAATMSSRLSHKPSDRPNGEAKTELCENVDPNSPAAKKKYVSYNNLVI

[7] = molecular target: Metabotropic glutamate receptor 6 (Homo sapiens, UniProt O15303); test: Agonist activity at mGlu6 (unknown origin) expressed in HEK293 cells coexpressing chimeric Gq/i protein assessed as increase in intracellular calcium accumulation by Fluo-4 AM dye based fluorescence assay; assay type: functional, cell-based
Chain of Metabotropic glutamate receptor 6 (O15303 whole entry): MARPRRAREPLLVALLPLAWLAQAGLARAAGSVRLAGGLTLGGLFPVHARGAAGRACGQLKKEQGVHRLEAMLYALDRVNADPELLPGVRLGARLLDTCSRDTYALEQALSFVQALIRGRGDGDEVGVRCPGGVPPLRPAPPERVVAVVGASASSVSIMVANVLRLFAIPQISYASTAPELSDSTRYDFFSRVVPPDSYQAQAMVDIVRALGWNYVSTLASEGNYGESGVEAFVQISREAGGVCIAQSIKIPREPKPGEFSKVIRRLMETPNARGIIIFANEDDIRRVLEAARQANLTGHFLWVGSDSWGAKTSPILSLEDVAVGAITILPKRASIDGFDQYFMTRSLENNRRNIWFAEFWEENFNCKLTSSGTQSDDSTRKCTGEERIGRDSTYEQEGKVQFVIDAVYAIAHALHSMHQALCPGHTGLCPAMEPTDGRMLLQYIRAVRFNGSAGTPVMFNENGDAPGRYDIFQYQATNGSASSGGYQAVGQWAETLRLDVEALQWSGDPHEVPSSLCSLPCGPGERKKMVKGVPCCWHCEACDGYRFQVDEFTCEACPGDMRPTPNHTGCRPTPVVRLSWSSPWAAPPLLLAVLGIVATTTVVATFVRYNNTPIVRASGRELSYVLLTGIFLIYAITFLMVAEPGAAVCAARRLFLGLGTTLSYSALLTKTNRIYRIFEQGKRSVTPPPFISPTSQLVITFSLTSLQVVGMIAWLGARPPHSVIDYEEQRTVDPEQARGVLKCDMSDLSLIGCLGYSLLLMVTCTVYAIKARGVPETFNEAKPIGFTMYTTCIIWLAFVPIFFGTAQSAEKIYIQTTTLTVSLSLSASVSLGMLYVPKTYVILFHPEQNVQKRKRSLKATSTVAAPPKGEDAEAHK

SMILES	EC50 [1] [µM]	Ratio EC50 (Homo sapiens [2])	Ratio EC50 (Homo sapiens [3])	EC50 [4] [µM]	EC50 [5] [µM]	EC50 [6] [µM]	EC50 [7] [µM]
N[C@@H](CCP(=O)(O)C(O)c1cc([N+](=O)[O-])cc([N+](=O)[O-])c1O)C(=O)O (some centres not stated)	4.5	1.9	–	–	–	–	–
N[C@@H](CCP(=O)(O)C(O)c1ccc(C(F)(F)F)o1)C(=O)O (some centres not stated)	5.2	3.1	–	–	–	–	–
N[C@@H](CCP(=O)(O)C(O)c1ccc(C(F)(F)F)cc1)C(=O)O (some centres not stated)	34	2.3	–	–	–	–	–
N[C@@H](CCP(=O)(O)C(O)c1cc([N+](=O)[O-])cc([N+](=O)[O-])c1)C(=O)O (some centres not stated)	6.6	4.5	–	–	–	–	–
N[C@@H](CCP(=O)(O)C(O)c1c[nH]c2ncccc12)C(=O)O (some centres not stated)	–	–	2	6.9	3.4	–	–
Nc1ccc(C(O)P(=O)(O)CC[C@H](N)C(=O)O)cc1 (some centres not stated)	8.4	0.9	0.9	8.4	8.8	11.6	–
N[C@@H](CCP(=O)(O)C(O)c1cccc([N+](=O)[O-])c1)C(=O)O (mixture of isomers)	–	2.8	2	–	–	–	–
N[C@@H](CCP(=O)(O)Cc1ccc(O)c([N+](=O)[O-])c1)C(=O)O	–	–	11	277	24	> 100	> 100
N[C@@H](CCP(=O)(O)C(O)c1ccc(O)c(C(=O)O)c1)C(=O)O (some centres not stated)	–	–	2.5	40	15.8	–	–
CCOc1cc([C@@H](O)P(=O)(O)CC[C@H](N)C(=O)O)cc([N+](=O)[O-])c1O	–	–	4.4	22	5.1	–	–
COc1cc(CP(=O)(O)CC[C@H](N)C(=O)O)cc([N+](=O)[O-])c1O	–	–	1.5	28	19	–	–
COc1cc([C@@H](O)P(=O)(O)CC[C@H](N)C(=O)O)cc([N+](=O)[O-])c1O	–	–	–	18	0.72	63	1.1
CC(=O)c1ccc(C(O)P(=O)(O)CC[C@H](N)C(=O)O)cc1 (some centres not stated)	14	1.8	–	–	–	–	–
COc1ccc([C@H](O)P(=O)(O)CC[C@H](N)C(=O)O)cc1[N+](=O)[O-]	–	–	1.3	2.2	1.7	> 100	3.9
N[C@@H](CCP(=O)(O)[C@@H](O)c1cccc([N+](=O)[O-])c1)C(=O)O	–	–	–	1.3	0.32	> 100	3.2
COc1ccc(C(O)P(=O)(O)CC[C@H](N)C(=O)O)cc1[N+](=O)[O-] (some centres not stated)	2.7	1.7	1	3.8	3.5	–	–
COc1ccc(C(O)P(=O)(O)CC[C@H](N)C(=O)O)cc1 (some centres not stated)	–	–	9.3	61	6.5	–	23
COc1ccc([C@@H](O)P(=O)(O)CC[C@H](N)C(=O)O)cc1[N+](=O)[O-]	–	–	1.2	2.5	2	> 100	4.5
N[C@@H](CCP(=O)(O)C(O)c1cc(F)c(O)c([N+](=O)[O-])c1)C(=O)O (some centres not stated)	–	–	12	23.4	1.95	51.2	1.07
N[C@@H](CCP(=O)(O)C(O)c1ccc(O)c([N+](=O)[O-])c1)C(=O)O (some centres not stated)	–	18	48	73	1.5	–	–
N[C@@H](CCP(=O)(O)C(O)c1cccc([N+](=O)[O-])c1O)C(=O)O (some centres not stated)	21.2	0.92	–	–	–	–	–
N[C@@H](CCP(=O)(O)C(NCCc1ccccc1)c1cccc([N+](=O)[O-])c1)C(=O)O (some centres not stated)	–	–	1.6	7.2	4.41	–	–

SMILES	EC50 [1] [µM]	Ratio EC50 (Homo sapiens [2])	Ratio EC50 (Homo sapiens [3])	EC50 [4] [µM]	EC50 [5] [µM]	EC50 [6] [µM]	EC50 [7] [µM]
N[C@@H](CCP(=O)(O)C(O)c1ccc([N+](=O)[O-])c(O)c1)C(=O)O (some centres not stated)	19.8	8.7	–	–	–	–	–
N[C@@H](CCP(=O)(O)C(O)c1ccncc1)C(=O)O (some centres not stated)	–	–	1	26.2	28	–	–
N[C@@H](CCP(=O)(O)C(O)c1ccc([N+](=O)[O-])cc1[N+](=O)[O-])C(=O)O (some centres not stated)	4.6	3.1	–	–	–	–	–
N[C@@H](CCP(=O)(O)C(O)c1c([N+](=O)[O-])cccc1[N+](=O)[O-])C(=O)O (some centres not stated)	2.9	1.7	–	–	–	–	–
NC(c1csc([N+](=O)[O-])c1)P(=O)(O)CC[C@H](N)C(=O)O (some centres not stated)	1.8	2.2	–	–	–	–	–
CCCCCCCCNC(c1cccc([N+](=O)[O-])c1)P(=O)(O)CC[C@H](N)C(=O)O (some centres not stated)	–	–	6.3	38	6.1	–	–
CS(=O)(=O)c1ccc(C(O)P(=O)(O)CC[C@H](N)C(=O)O)cc1 (some centres not stated)	–	–	–	> 100	59	> 100	> 100
CCOc1cc([C@H](O)P(=O)(O)CC[C@H](N)C(=O)O)cc([N+](=O)[O-])c1O	–	–	1	6.5	6.4	–	–
NC(c1cccc([N+](=O)[O-])c1)P(=O)(O)CC[C@H](N)C(=O)O (some centres not stated)	–	4.1	–	–	–	–	–
CCCCCCNC(c1cccc([N+](=O)[O-])c1)P(=O)(O)CC[C@H](N)C(=O)O (some centres not stated)	–	–	0.9	22.8	25	–	–
N[C@@H](CCP(=O)(O)C(O)c1coc(C(=O)O)c1)C(=O)O (some centres not stated)	9.2	4.6	–	–	–	–	–
N[C@@H](CCP(=O)(O)C(NCc1cccc2ccccc12)c1cccc([N+](=O)[O-])c1)C(=O)O (some centres not stated)	–	–	4.3	35.4	7.9	–	–
N[C@@H](CCP(=O)(O)C(O)c1ccc(O)cc1)C(=O)O (some centres not stated)	–	–	3.2	25	7.7	–	–
N[C@@H](CCP(=O)(O)C(O)c1ccc(O)nc1)C(=O)O (some centres not stated)	–	–	0.5	17	33	–	–
N#Cc1cccc(C(O)P(=O)(O)CC[C@H](N)C(=O)O)c1 (some centres not stated)	219	5.3	–	–	–	–	–
N[C@@H](CCP(=O)(O)C(NCc1ccccc1)c1cccc([N+](=O)[O-])c1)C(=O)O (some centres not stated)	–	–	1.2	29.7	25.3	–	–
COc1cc([C@H](O)P(=O)(O)CC[C@H](N)C(=O)O)cc([N+](=O)[O-])c1O	–	–	–	26	4.4	100	2.4
CCOc1cc(C(O)P(=O)(O)CC[C@H](N)C(=O)O)cc([N+](=O)[O-])c1O (mixture of isomers)	–	–	2.4	20	–	–	–
N[C@@H](CCP(=O)(O)C(O)c1ccc(OCC(=O)O)cc1)C(=O)O (some centres not stated)	–	–	256	–	–	–	–
N[C@@H](CCP(=O)(O)Cc1cccc(C(=O)O)c1)C(=O)O	511	2.4	–	–	> 100	–	–
N[C@@H](CCP(=O)(O)C(O)c1cc([N+](=O)[O-])ccc1O)C(=O)O (some centres not stated)	4.2	4.6	–	–	–	–	–
N[C@@H](CCP(=O)(O)C(O)c1ccnc(O)c1)C(=O)O (some centres not stated)	–	–	1.9	81	42	–	–
